High-throughput results (PubChem BioAssay)
Sampled rows, rich in hits. Any-hit rate of the full collection: about 2.1%.
thrombin 1536: inhibitors of human thrombin; P00734; alpha-thrombin, Boc-VPR-AMC fluorogenic substrate cleavage; inhibition, % at 5 µM; 220,000 compounds, 0.26% hits; AID 1046;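 active means inhibition at or above 40%; inactive means inhibition below 40%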;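 further: 0% = enzyme with no compound and 100% = wells without enzyme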
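Assay system: human alpha-thrombin enzyme. Reagent: Boc-VPR-AMC substrate, 15 µM final. Compound dosing: one concentration per compound, 5 µM, with 0.2% DMSO. Incubation: room-temperature reaction. Technique: AMC fluorescence, 355/460 nm. Measure: % inhibition relative to enzyme controls and enzyme-free blanks.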
FXIIa inh: factor XIIa (human) inhibition. P00748. purified FXIIa, Boc-QGR-AMC fluorogenic substrate, 2 h. inhibition, % at 5 µM. 220,000 compounds, 0.3% hits. AID 800; in the data active means inhibition above about 40%;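 further: 0% = enzyme with no compound and 100% = blank without enzyme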
FXIa inh: blocks human coagulation factor XIa protease activity. P03951. purified FXIa, Boc-Glu-Ala-Arg-AMC fluorogenic substrate. inhibition, % at 5 µM. 220,000 compounds, 0.14% hits. AID 798;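 active means inhibition of at least 40%; inactive means inhibition below 40%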;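 further: fluorescence of freed AMC excited at 355 nm; 0% = enzyme without compound and 100% = no enzyme blank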
hK5 inh: inhibitors of human kallikrein 5 | Q9Y337 | recombinant hK5, fluorogenic AMC substrate cleavage | inhibition, % at 5 µM | 210,000 compounds, 0.59% hits | AID 873;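 active means inhibition of 40% or more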;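 further: 0% = enzyme controls without compound and 100% = no-enzyme blanks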
Target sequence (Q9Y337 67-293 limits assumed): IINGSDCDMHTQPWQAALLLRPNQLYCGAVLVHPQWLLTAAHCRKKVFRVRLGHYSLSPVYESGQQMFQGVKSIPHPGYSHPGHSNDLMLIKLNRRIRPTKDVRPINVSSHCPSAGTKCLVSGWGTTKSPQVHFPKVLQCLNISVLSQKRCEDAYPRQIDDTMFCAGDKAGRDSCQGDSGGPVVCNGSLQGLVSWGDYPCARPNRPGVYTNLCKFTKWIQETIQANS
EP2 modulator: modulators of human EP2 prostaglandin E2 receptor | EP2-expressing cells, cAMP HTRF FRET, PGE2 co-stimulation | induction, % at 25 µM | 260,000 compounds, 0.83% hits | AID 940;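 active means compounds whose cAMP rise, as percent of the full-agonist control response, exceeds 60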;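 further: rat C6 glioma line stably carrying human EP2 under a CMV promoter; the protocol text gives 20 µM as final concentration; 100% = response of wells given 1 µM PGE2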
Target sequence (P43116 whole entry, looked up): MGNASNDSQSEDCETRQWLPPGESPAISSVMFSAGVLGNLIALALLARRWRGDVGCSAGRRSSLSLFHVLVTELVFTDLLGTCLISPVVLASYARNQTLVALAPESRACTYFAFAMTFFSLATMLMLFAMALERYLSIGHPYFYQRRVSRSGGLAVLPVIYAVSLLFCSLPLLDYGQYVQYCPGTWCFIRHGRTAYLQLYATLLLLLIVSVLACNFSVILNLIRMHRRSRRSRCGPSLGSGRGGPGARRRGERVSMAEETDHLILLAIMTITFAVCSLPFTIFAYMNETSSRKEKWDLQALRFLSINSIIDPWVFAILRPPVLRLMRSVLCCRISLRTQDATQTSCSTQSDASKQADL
PGE2 EP2 inh: blocks the human prostaglandin E2 receptor EP2; P43116; C6 glioma cells expressing human EP2, cAMP TR-FRET; cells stimulated with saturating PGE2; inhibition, % at 25 µM; 260,000 compounds, 0.52% hits; AID 1422;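 active means percent inhibition above 40 after rounding to a whole number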;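 further: rat C6 glioma host cells with rolipram phosphodiesterase inhibitor present; the protocol text gives 20 µM as final concentration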
The depositor's hits bear a star; / = not tested or not shown; ! = not confirmed by another sample.

SMILES | thrombin 1536 | FXIIa inh | FXIa inh | hK5 inh | EP2 modulator | PGE2 EP2 inh
C=CCN1C(=O)C2C(C(=O)NCc3ccccc3)C3C=CC2(O3)C1C(=O)NC1CCCC1 (stereo unspecified) | / | / | / | / | -4.6 | 8.9
O=C(c1cc2cc(Br)ccc2o1)N1CCCC1 | 57.0* | / | 36.8 | 18.2 | -4.0 | 6.8
Cc1cc(C)c(NC(=O)C(C)Sc2nnc(-c3ccco3)n2-c2ccccc2)c(C)c1 (stereo unspecified) | 2.6 | 13.5 | -8.5 | -11.0 | 27.0 | 1.9
COc1ccc(C2NC(=O)NC(C)=C2C(=O)Nc2ccc(F)cc2)cc1OC (stereo unspecified) | / | / | / | / | 2.7 | 10.0
O=C(Cc1ccccc1)Nc1cccc(N2C(=O)C=CC2=O)c1 | -0.3 | 14.2 | 11.3 | -4.9 | -69.4 | 132.9*
COC(=O)c1cc(NC(=O)c2oc3ccccc3c2C)cc(C(=O)OC)c1 | / | / | / | / | 1.2 | 9.2
CN1CC23C=CC(O2)C(C(=O)N2CCC(c4ccncc4)CC2)C3C1=O (stereo unspecified) | / | / | / | / | 18.1 | /
O=C(O)C1CCN(c2ccc(Cl)nn2)CC1 | 54.9* | 9.0 | -2.4 | 1.4 | 23.4 | 11.6
COc1cccc(N2CCN(C3CC(=O)N(c4ccc(F)c(Cl)c4)C3=O)CC2)c1 (stereo unspecified) | 0.1 | -3.0 | -4.1 | 44.0* | 3.5 | 17.4
Cc1ccc(-n2cc(-c3ccccc3)c3c(N4CCN(C)CC4)ncnc32)cc1 | -1.1 | 9.3 | 3.3 | -1.1 | -1.2 | 5.4
CCc1cc2ccccc2nc1SCC(=O)Nc1ccccc1C(F)(F)F | / | / | / | / | 61.2* | 4.8
O=C(CSc1nnc(-c2ccncc2)n1-c1ccccc1)N1c2ccccc2Sc2ccccc21 | / | / | / | / | -10.5 | 9.8
Cc1ccc(OCCCN2C(=O)C(=O)c3cccc(C)c32)cc1 | -2.6 | -6.7 | -16.1 | 4.4 | 63.5* | 24.0
O=C1C=CC(=O)c2c(O)c(Cl)c(Cl)c(O)c21 | / | / | / | / | -19.7 | 128.8*
CC(=O)n1cc(Nc2ccc([N+](=O)[O-])cc2)c2ccccc21 | 0.0 | 9.2 | 4.0 | 7.2 | -53.7 | -1.2
CN(C(=O)Cn1nc(-c2ccncc2)oc1=O)C1CCCCC1 | / | / | / | / | -46.0 | 4.9
Cc1ccc(S(=O)(=O)NCCC(c2ccccc2)c2ccco2)cc1 (stereo unspecified) | -4.2 | 3.1 | 14.6 | -9.9 | 64.4* | 4.3
Cc1ccc(C(=O)c2no[n+]([O-])c2C(=O)c2ccc(C)cc2)cc1 | 0.0 | 14.6 | 9.8 | -8.6 | -45.0 | 49.8*
COc1ccccc1NC(=O)N1CCCC1C(=O)NC1CCCCC1 (stereo unspecified) | 53.6* | 14.7 | 11.0 | 22.4 | 25.8 | 5.0
COC(=O)C1=CN(Cc2ccc(OC)cc2)C=C(C(=O)OC)C1c1cccs1 | 12.6 | 22.8 | 39.8 | 22.4 | 44.1 | 14.3
COc1cccc(C(=O)Nc2ccc(N3CCN(C(=O)C(C)C)CC3)cc2)c1 | / | / | / | / | -19.3 | 5.3
CC(C)(C)c1nc(SCC(=O)c2ccc(F)cc2)c2ccccc2n1 | / | / | / | / | 69.5* | 6.6
CCC(C)OC(=O)Cn1cnc2scc(-c3ccccc3)c2c1=O (stereo unspecified) | / | / | / | / | -24.2 | 5.0
Cc1cc2cc(CN(Cc3ccccc3)Cc3nnnn3C3CCCC3)c(=O)[nH]c2cc1C | / | / | / | / | 71.1* | 14.3
Cc1onc(C(=O)NC2(c3ccccc3F)CCCC2)c1Cn1cccn1 | / | / | / | / | 16.0 | 5.5
SMILES | thrombin 1536 | FXIIa inh | FXIa inh | hK5 inh | EP2 modulator | PGE2 EP2 inh
O=C(CN1CCOCC1)Nc1ccccc1C(=O)O | 1.9 | 17.1 | 2.9 | 18.3 | -5.0 | 125.8*!
CCc1ccccc1NC(=O)CSc1nc2sc(C)c(C)c2c(=O)[nH]1 | / | / | / | / | 11.5 | 13.6
COc1ccc(OC)c(N=c2ssnc2Cl)c1 | 0.9 | -15.4 | -9.0 | -7.3 | -69.6 | 77.3*
CCOc1cccc2c1OC1(C)CC2NC(=O)N1Cc1ccccc1 (stereo unspecified) | 3.7 | 36.7 | 62.2* | 37.8 | 21.8 | 0.5
CCN1C(=O)/C(=C/N(C(C)=O)c2ccccc2)N(c2ccccc2)C1=S | 76.2* | 21.6 | 9.1 | 50.4* | -7.2 | 22.6
O=[N+]([O-])c1cccc(C(=Nc2ccccc2Cl)NO)c1 | -5.6 | 7.5 | 4.9 | -23.0 | -3.4 | 8.6
Cc1ccc(C(=O)c2ccc(C)cc2)cc1 | -3.3 | 5.6 | -1.8 | -3.1 | 38.2 | 8.1
O=C(c1cc2ccccc2s1)N1CCOCC1 | -6.5 | 7.1 | 3.1 | -1.6 | 10.8 | 9.0
Cc1ccc(S(=O)(=O)CCC(=O)OCC(=O)Nc2ncc(Cl)cc2Cl)cc1 | 5.1 | 14.2 | 4.5 | -9.2 | 3.5 | 11.6
CCCSc1nc(C)nc2c1c(=O)n(C)c(=O)n2C | -3.9 | 4.3 | 4.8 | -21.5 | 24.7 | 10.1
Cc1ccc2c(c1)-c1c(ssc1=S)C(C)(C)N2C(=O)CSC1=NCCS1 | -251.4 | 12.4 | 4.3 | -5.2 | 45.2 | 8.1
CCOC(=O)Nc1sc(C)nc1-c1ccccc1 | 13.1 | 10.2 | 18.6 | 196.1* | 9.1 | 7.4
Cc1ccc2cc(NC(=O)Cc3ccccc3)ccc2n1 | 3.0 | 7.9 | 13.8 | 4.2 | -23.5 | 7.0
COc1cc(NC(=O)c2n[nH]c(=O)c3ccccc23)cc(OC)c1 | 1.1 | 9.0 | 1.1 | 4.3 | -9.0 | 8.1
O=C(Nc1ccc(Cl)cc1)Nc1nc(-c2ccccc2O)cs1 | 18.8 | 29.4 | 53.2* | 35.2 | -11.2 | 0.7
C=CCN1C(=O)C(C(C)CC)NC1=S (stereo unspecified) | 40.7* | 23.4 | 35.8 | 87.7* | 11.8 | 7.7
COC(=O)c1cc(C(=O)c2cc(F)ccc2O)cn2c(=O)c3c(C)c(C)sc3nc12 | 0.7 | 6.8 | 5.6 | 2.0 | -3.6 | 11.5
C=CCn1c(Cc2c(C)[nH]c3ccccc23)nnc1SCC(=O)Nc1ccc(F)cc1 | / | / | / | / | -14.6 | 5.3
Cc1nn(Cc2ccc(C(=O)Nc3nccs3)cc2)c(C)c1Cl | 104.2* | 25.2 | 13.2 | 44.2* | -24.4 | /
CCOC(=O)C1(C)/C(=N/Nc2ccc(Cl)cc2)C(=O)C(=O)N1c1ccccc1 (stereo unspecified) | 2.5 | 12.9 | -16.4 | 10.0 | 61.2* | 3.0
COCC(=O)n1nc(-c2ccccc2)nc1NCc1cccs1 | 85.7* | 10.5 | 3.1 | 5.7 | 4.8 | 4.2
CCCCCCCCNC(C)C(O)c1ccc(SC(C)C)cc1 (stereo unspecified) | / | 11.3 | -0.3 | -16.2 | -23.0 | 115.3*!
CC[n+]1c(/C=C2/C=Cc3cc(C)ccc3N2CCCS(=O)(=O)[O-])ccc2cccc(C)c21 | / | / | / | / | -22.4 | 15.0
N/C(Cc1ccccc1Sc1ccccc1)=N\O | -9.5 | 9.6 | 4.6 | -18.0 | 33.1 | 4.4
Cc1ccc(NC(=O)Cn2cccc2C2=NC(c3ccccc3)CO2)cc1C (stereo unspecified) | -6.7 | -0.9 | -6.1 | -6.0 | 54.2 | 9.7
C[C@H]1C[C@@H]2[C@@H]3CCC4=CC(=O)C=C[C@@]4(C)[C@@]3(Cl)[C@H](Cl)C[C@@]2(C)[C@]1(O)C(=O)COP(=O)(O)O | / | / | / | / | 15.7 | 40.7*
Cc1ccc(NC(=O)CSCC(N)=O)cc1C | 10.8 | 41.9* | 8.9 | 41.9* | 3.4 | 8.3
